Lmaj promast = Leishmania major promastigote growth inhibition. Leishmania major promastigotes, resazurin fluorescence viability. inhibition, % at 10 µM. actives 9% (n = 200,000). AID 1063; in the data active means inhibition above about 50%;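 further: promastigotes grown with compound for 44 hours at 28 °C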
MT stabilize HCS = microtubule stabilization, imaging screen. AID 2205. actives 0.83% (n = 200,000). % tubulin-high responders, % at 10 µM. HeLa tubulin immunostaining HCS, 24 h; share of cells brighter than vehicle mean+2SD;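 active means plate Z-score above 3 for both tubulin-high and condensed-nucleus cell shares, with cell loss under 80%, at 10 µM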;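 further: anti alpha tubulin signal scored within the nucleus-defined area of each cell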
bCat nuc transl = modulators of beta-catenin nuclear translocation; HeLa beta-catenin nuclear translocation, immunofluorescence imaging; nuclear translocation activity, % at 5 µM; actives 0.3% (n = 190,000);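 active means nuclear translocation activity above 50% at 5 µM, with a well cell count of 50 or more; inconclusive means wells under 50 cells across six images, flagged as toxic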;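 further: per-cell ratio of nuclear to cytoplasmic median beta-catenin stain intensity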
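Test system: human HeLa cell line; Doses: 5 µM primary, 0.02–20 µM confirmation; Incubation: 24 h compound exposure, 37°C; Detection: beta-catenin immunofluorescence imaging with DAPI; Read-out: beta-catenin nuclear/cytoplasmic ratio, % activation.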
Dynein transport = blocks dynein driven cargo transport along microtubules. z-score, hits read low. AID 1381. actives 0.47% (n = 220,000). 3617.4 mouse cells, GR-EGFP nuclear translocation imaging; test concentration mostly 20 µM; stimulated with dexamethasone, 1 µM; hits give low values;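 active means plate z-score of nuclear minus cytoplasmic receptor signal below a set negative limit, without overly bright fluorescence or cell loss, cut at about -3.5 in these data, passing the limit was not always enough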;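 further: z-score of nuclear minus cytoplasmic ring GR-EGFP intensity difference per well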
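Buffer or medium: tet-free medium with charcoal-stripped serum / Also added: dexamethasone agonist, 1.0 µM final, for 30 min / Timing: induction 48 h, compound 1 h, agonist 30 min / Measured by: high-content fluorescence imaging after fixation / Read-out: nuclear-to-cytoplasmic GR-EGFP distribution per well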
HSV augment = HSV replication enhancement; actives 0.005% (n = 220,000); AID 1956; maximum fold increase; HSV replication augmentation in cells, fold increase; in the data active means maximum fold increase above about 1.5; inconclusive means no clear call, values can overlap the other calls; tested in PC3 cells
Lmaj promast 1uM = L. major promastigote growth inhibition, 1 uM repeat | inhibition, % at 1 µM | shares compounds with Lmaj promast | actives 13% (n = 1,100) | AID 1258 | resazurin fluorescence, 48 h;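 active means inhibition above about 50% in both repeat tests, limit read from the data; inconclusive means one repeat under the set limit, the other over it; inactive means both repeats under the set limit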
Of the large screens only hits and unclear results are named; the others gave an inactive call (follow-up assays come after a bar, where shown). Compounds with a hit are over-represented: about 8.9% of the library has one in this group of screens.

COCCNC(=S)N/N=C/c1ccc(-c2ccc([N+](=O)[O-])cc2)o1	none (no result: Lmaj promast, MT stabilize HCS)
Fc1cccc(-c2nnn3c2nc(Cl)c2ccccc23)c1	Lmaj promast 98 | Lmaj promast 1uM 81
COc1cccc(/C=N/NC(=O)c2ccc(-c3ccccc3)cc2)c1O	Lmaj promast 99.8 (no result: bCat nuc transl) | Lmaj promast 1uM inactive
Cc1c(=O)n(OCc2ccccc2F)c2ccccc2[n+]1[O-]	Lmaj promast 73.5 | Lmaj promast 1uM inactive
O=C(CN1CCCC1)NCC1(c2ccccc2)CCOCC1	none
NNc1nc(-c2ccccc2)cc(-c2ccccc2)n1	Lmaj promast 91 | Lmaj promast 1uM inactive
Nc1nc(-c2cccs2)c(NC(=O)c2ccccc2)s1	Lmaj promast 86 | Lmaj promast 1uM inactive
COc1ccccc1C1CC(c2c(-c3ccccc3)c3cc(Cl)ccc3[nH]c2=O)=NN1S(C)(=O)=O (stereo unspecified)	Lmaj promast 65.2 | Lmaj promast 1uM inactive
CN(CC(=O)Nc1ccc(N2CCOCC2)cc1)C(=O)COc1ccccc1F	none (no result: Lmaj promast, MT stabilize HCS)
COc1cc2c(C#N)c(N3CCN(c4ccccc4OC)CC3)nc(N)c2c(N)n1	Lmaj promast 73.2 | Lmaj promast 1uM inactive
COc1ccc(/C=C/C(=O)c2ccc(O)cc2)cc1	none
S=C(NCCc1ccccc1)N1CCN(C23CC4CC(CC(C4)C2)C3)CC1	none
CC(C)C(=O)NC(c1ccc(N(C)C)cc1)c1c(O)ccc2ccccc12 (stereo unspecified)	none (no result: Lmaj promast, MT stabilize HCS)
CCOC(=O)c1c(C)oc2c1C(=O)c1ccccc1C2=O	Lmaj promast 98 | Lmaj promast 1uM inactive
CCOC(=O)c1c(C)n(CC(COC(C)=O)OC(C)=O)c2ccc(OC(C)=O)cc12 (stereo unspecified)	none (no result: bCat nuc transl)
O=C(C1CCN(Cc2ccccc2)CC1)N1CCN(C/C=C/c2ccccc2)CC1	none
C=CCSc1nnc2c(n1)[nH]c1c(C)cccc12	Lmaj promast 61 | Lmaj promast 1uM inactive
Cc1cc2nc(SCCOC(=O)Nc3ccccc3)nc(C)c2cc1C	Lmaj promast 66 (no result: bCat nuc transl) | Lmaj promast 1uM inactive
CSCCC(NC(=O)c1cccc([N+](=O)[O-])c1)C(=O)O (stereo unspecified)	Lmaj promast 79 | Lmaj promast 1uM inactive
Cc1cc(C)n(-c2nc3ccccc3c(=O)n2OCC(=O)OCc2ccccc2)n1	Lmaj promast 92 (no result: HSV augment) | Lmaj promast 1uM inactive
CN(C)CCOC(c1ccc(Cl)cc1)c1ccccn1 (stereo unspecified)	none
CCN(CC)C(=O)n1cnc(-c2ccccc2)c1-c1ccccc1	Lmaj promast 69 | Lmaj promast 1uM inactive
CCCNc1nc(C)cc(-c2cc(-c3ccccc3)on2)n1	none (no result: Lmaj promast, MT stabilize HCS)
Nc1nc(SCC(=O)Nc2ccc(Oc3ccccc3)cc2)n[nH]1	none
Cc1ccc2oc(-c3cccc(NC(=O)C4CCCO4)c3)nc2c1 (stereo unspecified)	none
C=CCSC1=NN2CCS(=O)(=O)N=C2S1	Lmaj promast 100 | Lmaj promast 1uM inactive
CC1=C(C(=O)Nc2cc(-c3cccc(F)c3)[nH]n2)C2(CCCCC2)OC1=O	Lmaj promast 100.1 | Lmaj promast 1uM 88.8
Cc1cc(C)n(-c2nc3c(c(=O)[nH]c(=O)n3C)n2Cc2cccc(Br)c2)n1	none
COc1ccc(Cl)cc1C(=O)NCCN(C)C	none (no result: bCat nuc transl)
Cc1ccc(OC(C)c2nnc(N)s2)cc1Cl (stereo unspecified)	Lmaj promast 100 (no result: bCat nuc transl, HSV augment) | Lmaj promast 1uM inactive
CCOc1ccc(N(CC)S(=O)(=O)c2ccc3c(c2)oc(=O)n3C)cc1	Lmaj promast 57.2 | Lmaj promast 1uM inactive
Cc1c(Cl)cccc1NC(=O)CCCCCN1C(=O)CCC1=O	none (no result: bCat nuc transl)
Cn1cccc1C1Nc2ccccc2NC2=C1C(=O)CC(C)(C)C2 (stereo unspecified)	Lmaj promast 90.6 | Lmaj promast 1uM inactive
O=C(CSc1nc2ccccc2c(=O)[nH]1)NCc1ccc(Cl)cc1	none (no result: bCat nuc transl, HSV augment)
CSc1nnc(Cc2sc(-c3ccccc3)nc2-c2ccccc2)o1	Lmaj promast 93.2 (no result: bCat nuc transl) | Lmaj promast 1uM inactive
CC(CCc1ccc(O)cc1)N(C)CCc1ccccc1 (stereo unspecified)	Lmaj promast 94 | Lmaj promast 1uM inactive
CCCCCCCCCCCCCCCC[n+]1cccc(C(=O)N(CC)CC)c1	Lmaj promast 100.4, Dynein transport -5.07 | Lmaj promast 1uM 79.4
Cc1ccn2cc(C34CC5CC(CC(C5)C3)C4)nc2c1	Lmaj promast 60 | Lmaj promast 1uM inactive
FC(F)Oc1ccc(/C=N/c2c(-c3ccc(OC(F)F)cc3)nc3n2CCS3)cc1	Lmaj promast 72.3 | Lmaj promast 1uM inactive
Cc1ccc(S(=O)(=O)N2CCC(C(=O)NNC(=O)c3ccccc3)CC2)cc1	none
CC(C)C1N=C(c2ccc3c(c2)OCO3)CC(c2ccccc2O)N1 (stereo unspecified)	Lmaj promast 99.4 | Lmaj promast 1uM inactive
Cc1ccc(C(C)C)c(OCc2nn(CC(=O)c3ccc(Cl)cc3)c3[n+]2CCCCC3)c1	Lmaj promast 98.0 | Lmaj promast 1uM inactive
COc1ccccc1NC(=S)N(Cc1ccco1)Cc1cc2cccc(C)c2[nH]c1=O	Lmaj promast 100 | Lmaj promast 1uM inactive
Cc1nc([N+](=O)[O-])c(N2CCN(Cc3ccccc3)CC2)n1Cc1ccccc1	none (no result: bCat nuc transl)
CCOC(=O)c1cc(-c2ccc(N)cc2)sc1N	Lmaj promast 60 (no result: bCat nuc transl) | Lmaj promast 1uM inactive
Cc1ccc(C(=O)Nc2nc(-c3cc(Cl)sc3Cl)cs2)cc1	none
CCOc1ccc(N(C(=O)c2cnsn2)C(C(=O)NC2CCCCC2)c2ccncc2)cc1 (stereo unspecified)	Lmaj promast 76 | Lmaj promast 1uM inactive
CC1CCCCC1NC(=O)C1CC=CCC1C(=O)O (stereo unspecified)	Lmaj promast 54.6 (no result: bCat nuc transl) | Lmaj promast 1uM inactive
COC(=O)c1ccccc1NC(=O)N1CCN(C/C=C/c2ccccc2)CC1	none
COc1ccc(NS(=O)(=O)c2ccc(N3CCOCC3)c(NC(=O)c3cccc(F)c3)c2)cc1	none
CCOC(=O)c1ccc(NC(=O)C(C)N2C(=O)c3ccccc3C2=O)cc1 (stereo unspecified)	none
COc1ccccc1C(=O)OCC(=O)Nc1cc(S(=O)(=O)N2CCOCC2)ccc1N1CCCC1	none
c1ccc(-c2nn3c(Cn4nnc5ccccc54)nnc3s2)cc1	none
O=C(Nc1c2c(nn1-c1ccc(Cl)cc1)CS(=O)(=O)C2)c1ccc2c(c1)OCO2	none
CCc1ccccc1Nc1nc2ccccc2n1C	Lmaj promast 57.0 | Lmaj promast 1uM inactive
CCC1Oc2ccc(C)cc2N(CC(=O)N(Cc2ccc(C)o2)C2CC(C)(C)NC(C)(C)C2)C1=O (stereo unspecified)	none
COc1cccc(C(=O)NC2CCN(C(=O)N3c4ccccc4Sc4ccccc43)CC2)c1	Lmaj promast 70.8 | Lmaj promast 1uM inactive
Cc1cc(C)n(-c2nc3ccccc3nc2N2CCC(C)CC2)n1	none
Nc1cc(N)nc(SCC(=O)NNC(=O)c2ccc(Cl)cc2)n1	none
O=C(Oc1ccccc1Cl)c1ccccc1P(=O)(O)O	none (no result: bCat nuc transl)
O=C(Cn1cnc([N+](=O)[O-])c1)Nc1cc(Oc2ccc(Cl)cc2Cl)cc([N+](=O)[O-])c1	Lmaj promast 100, bCat nuc transl inconclusive | Lmaj promast 1uM 62
